Out of some 2,500 compounds screened, about 460 (18%) were called active.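 Rule for the calls: active = mean activation above a cutoff of low control average plus 3 SD from the earlier screen (cut at about 12% in these data); inactive = the rest.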 Only a sample is shown.
Experiment: compound fluorescence interference without thin filaments, confirmation, artefact control for cardiac RTF calcium sensitizer project, biochemical (AID 504382)
Conditions: IANBD fluorescence interference counterscreen, buffer, EC20 Ca2+; at 7.2 µM; active compounds read high; scaled: EC20 calcium 0, EC100 calcium 100
Summary of the method: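 Medium: MOPS buffer, 190 mM, with KCl, MgCl2, EGTA, NTA, DTT, pH 7.20; Dosing: one dose of 7.2 µM, 0.7% DMSO; Probe or stimulus: calcium at EC20 level, 0.472 mM final; Incubation: 15 min, 25 °C; Evaluation: compound fluorescence interference relative to control well signal range; Signal: fluorescence, 480/540 nm.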

Compound	fluorescence artifact activation
Cc1nn(Cc2c(F)c(F)c(F)c(F)c2F)c(C)c1NC(=O)c1nn(C)c(C)c1Br	0.14% (inactive)
CC1CC(C)CN(S(=O)(=O)N2CCCC(C(=O)NC3CCCCC3)C2)C1 (stereo not given)	78.2% (active)
N#CC1(NC(=O)CN2CCN(S(=O)(=O)c3ccccc3F)CC2)CCCC1	-0.12% (inactive)
CC1(C)CC(=O)C2=C(C1)OC(N)=C(C#N)[C@@H]2c1ccccc1[N+](=O)[O-]	7.58% (inactive)
CCOc1ccc(-c2nc3scc(-c4cccs4)c3c(=O)[nH]2)cc1	15.2% (active)
CCN(CC)C(=S)SCC(=O)c1c(C)[nH]c2ccccc12	7.38% (inactive)
CCc1cc[n+](-c2nc([O-])sc2C=O)cc1	2.36% (inactive)
C/C(=N/NS(=O)(=O)c1ccccc1)c1ccc(NC(=O)C2CC2)cc1	6.01% (inactive)
CC(=O)c1ccc(C(=O)Nc2sc3c(c2C(N)=O)CCN(Cc2ccccc2)C3)cc1	-0.06% (inactive)
CC(C)Cn1c(N)c(C(=O)COC(=O)c2cc(F)cc(F)c2)c(=O)n(C)c1=O	40.2% (active)
COc1ccc(/C(O)=C2\C(=O)C(=O)N(Cc3ccco3)C2c2cc(OC)ccc2OC)cc1 (stereo not given)	0.4% (inactive)
COc1ccc(-c2nn(CCC(=O)O)cc2/C=C2\SC(N)=NC2=O)cc1	0% (inactive)
C=C(C)c1sc(-c2ccc(Cl)cc2)nc1C	0.11% (inactive)
C[C@@H]1C=C(C(=O)N2CCOCC2)O[C@H](OCc2ccc(CO)cc2)C1	0.97% (inactive)
O=C1CC(/C=C/c2ccco2)=Nc2ccccc2N1	0.39% (inactive)
CSC(=NCc1ccco1)NC#N	0.12% (inactive)
N=c1n(Cc2ccccc2)c2ccccc2n1CC(O)c1ccco1 (stereo not given)	7.18% (inactive)
Cc1ccc(NC(=O)COC(=O)c2csc3c2CCC(C)C3)cc1S(=O)(=O)N1CCCCC1 (stereo not given)	1.08% (inactive)
CC(/C=C/c1ccc(N(C)C)cc1)=N/N=C1/NC(=O)CC(C(=O)Nc2ccc(Cl)cc2)S1 (stereo not given)	0.15% (inactive)
COc1cc(/C=C/C(O)=C/C(=O)/C=C/c2ccc(O)cc2)ccc1O	0.51% (inactive)
COC(=O)C1=C(CSc2nc3c(cc2C#N)CN(C)CC3)OC(N)=C(C#N)C1c1ccccc1F (stereo not given)	3.38% (inactive)
CCCCc1ccc(NC(=O)N2CCNC(=O)C2CC(=O)Nc2ccsc2C(=O)OC)cc1 (stereo not given)	-0.11% (inactive)
CCOC(=O)c1c(C#N)c(SCC(=O)Nc2ccc(OC)cc2)nc2c1CN(CC)CC2	25.1% (active)

Compound	fluorescence artifact activation
Cc1ccc(NC(=O)c2cc(C(=O)c3cc(Cl)ccc3O)cn(-c3ccc(C)cc3)c2=O)cc1	3.68% (inactive)
C=CCn1c(C)c(/C=C/c2cc[n+](C)cc2)c2ccccc21	8.02% (inactive)
Cc1ccc(CNC(=O)CCS(=O)(=O)c2cc3c(cc2C)NC(=O)CO3)cc1	0.29% (inactive)
CCOc1cc2c(cc1/C=C/c1noc(C)c1[N+](=O)[O-])OC(C)C2 (stereo not given)	145% (active)
O=C(N/N=C/c1ccc([N+](=O)[O-])cc1)c1cc(-c2ccc3c(c2)OCO3)n[nH]1	0.03% (inactive)
CCCN1C(=O)c2ccccc2NC1c1ccc(O)c(OCC)c1 (stereo not given)	2.14% (inactive)
CCOc1cc(C#N)ccc1OCC(=O)N1CCc2ccccc2C1	0.13% (inactive)
O=C(Nc1ccc(Br)cc1)c1ccc(Br)c(S(=O)(=O)Nc2cccnc2)c1	4.66% (inactive)
CC1(C)c2ccccc2N2CC(=O)N(CC(N)=O)C21C (stereo not given)	20.9% (active)
N#CC1=C(N)SC(N)=C(C#N)C1c1cccc(O)c1	0.07% (inactive)
CC(C)C(=O)COc1c2occc2cc2ccc(=O)oc12	0.07% (inactive)
O=C(NC1CCCCC1)c1ccccc1NC(=S)NC(=O)C1CCC1	8.42% (inactive)
COc1ccc(C2C(C(=O)c3cccs3)=C(O)C(=O)N2c2nncs2)cc1 (stereo not given)	5.56% (inactive)
C=CCN1C(=O)[C@@H]2Cc3c([nH]c4ccccc34)C(c3ccc(O)cc3)N2C1=S (stereo not given in full)	-0.05% (inactive)
CSc1c(CC(=O)NCCO)n(C)c2ccccc12	4.19% (inactive)
CN1CCCC(OC(=O)c2ccccc2Br)C1 (stereo not given)	20.7% (active)
O=C(N/N=C\c1c(O)ccc2ccccc12)c1cncc(Br)c1	0.16% (inactive)
Cc1cccc(OCCNc2ccc(C(F)(F)F)cc2[N+](=O)[O-])c1	43.7% (active)
Nc1ccc2nc3c(=O)[nH]c(=S)[nH]c3nc2c1	6.07% (inactive)
Cc1nn(C)c(C(=O)N2CCc3ccccc32)c1Br	23.4% (active)
O=C(CSc1nc2ncc(Br)cc2[nH]1)c1cccc([N+](=O)[O-])c1	3.54% (inactive)
CN1CCS/C1=C/C=C1\SC(=S)N(CC(=O)O)C1=O	18.9% (active)
COc1ccc(N=C(N)N=C(N)N)c(OC)c1	0% (inactive)

Compound	fluorescence artifact activation
CC(C)(C)OC(=O)[C@H](Cc1ccccc1)NC(=O)c1nc[nH]c1C(=O)NCc1ccccc1	4.14% (inactive)
CCOC(=O)c1c(C)[nH]c(C2=NNC(=NC(C)COC)SC2)c1C (stereo not given)	22% (active)
CCCc1ccc(OCc2ccc(C(=O)NN)o2)c(OC)c1	-0.08% (inactive)
COc1cccc(CNC(=O)CN(C)S(=O)(=O)c2cnc[nH]2)c1	41.4% (active)
COc1cc2c(cc1OC)-c1cc3ccc4c(c3c[n+]1CC2)OCO4	0.19% (inactive)
CCOC(=O)c1cc(C#N)c(SCC(=O)c2cc(C#N)c(SC)nc2C)[nH]c1=O	6.31% (inactive)
O=C(COC(=O)C1(c2ccccc2F)CCCC1)Nc1ncc(C(F)(F)F)cc1Cl	-0.01% (inactive)
CC1(C)CC(=O)C(C=Nc2ccc(C(=O)c3ccccc3)cc2N=CC2=C(O)CC(C)(C)CC2=O)=C(O)C1	0.03% (inactive)
O=[n+]1c2c(n([O-])c3ccccc31)CCC2	8.78% (inactive)
O=C1CCCC(=NNC(=O)c2cc3ccccc3cc2O)C1	0.08% (inactive)
Cc1cccc(/C=N/n2c(-c3ccncc3)n[nH]c2=S)c1	7.13% (inactive)
Oc1[nH]c2ccccc2c1N=Nc1ccccc1Cl	0.13% (inactive)
COc1ccc(C)cc1NC(=O)CC1COc2ccccc2O1 (stereo not given)	0.06% (inactive)
Cn1cccc1/C=C1\SC(=S)N(CC(=O)O)C1=O	3.44% (inactive)
Cc1cc(N2C(=O)C(O)=C(C(=O)c3cccs3)C2c2ccc(F)cc2)no1 (stereo not given)	7.29% (inactive)
N#C/C(=C\c1ccc(N2CCCCC2)o1)C(=O)Nc1cccc(Br)c1	1.73% (inactive)
COc1ccc(C2C(C(=O)c3cccs3)=C(O)C(=O)N2c2nnc(C)s2)cc1OC (stereo not given)	0.77% (inactive)
O=C(COC(=O)c1cc(-c2cccc3ccccc23)nc2ccccc12)NC1CCS(=O)(=O)C1 (stereo not given)	0.37% (inactive)
O=C(c1ccc(F)cc1)N1CCN=C1c1ccccc1	0.24% (inactive)
Brc1ccc(-c2cnnc(N3CCCC3)n2)cc1	66.5% (active)
CCCCCCSc1ccc([C@@H]2[C@H]3C(=O)N(CC)C(=O)[C@H]3[C@]3(C(=O)OC)CCCCN23)cc1OC	-0.04% (inactive)
Cc1cccn2c(=O)c3cc(C#N)c(=NC(=O)c4cccs4)n(CCCOC(C)C)c3nc12	-0.06% (inactive)
O=c1[nH]c2ccc(N=Cc3c(O)ccc4cc(Br)ccc34)cc2[nH]1	-0.04% (inactive)

Compound	fluorescence artifact activation
COC1C(CO)OC(n2c3c(Cl)cccc3c3c4c(c5c6cccc(Cl)c6[nH]c5c32)C(=O)NC4=O)C(O)C1O (stereo not given)	0.02% (inactive)
N#C/C(=C\c1c[nH]c2ccccc12)C(=O)Nc1ncc(Cc2ccc(Cl)cc2Cl)s1	5.66% (inactive)
Cc1ccc(S(=O)(=O)c2c(N)n(Cc3ccco3)c3nc4ccccc4nc23)cc1	0.24% (inactive)
CN(C)c1ccc(/C=C2\SC(N3CCCCC3)=NC2=O)cc1	193% (active)
CC(NC(=O)COc1ccc(N(C)S(=O)(=O)c2ccccc2)cc1)c1ccccc1 (stereo not given)	0.07% (inactive)
O=c1[nH]c2ccccc2nc1/C=C/c1ccccc1	119% (active)
O=C(CN1C(=O)NC2(CCCCC2)C1=O)Nc1ccccc1Cl	0.05% (inactive)
CSc1nc2ccccc2n1CC(=O)Nc1c(C)cccc1C	2.26% (inactive)
CC(C)CCN1C(=O)c2cccc3c(N)ccc(c23)C1=O	1.45% (inactive)
O=C(NCCc1ccc(F)cc1)c1cccc2c1C(=O)c1ccc(N3CCC(Cc4ccccc4)CC3)cc1S2(=O)=O	33.5% (active)
O=C1c2ccccc2C(=O)N1CC1=NCCc2ccccc21	0.03% (inactive)
Cn1c(CN2CCCC2)nc2cc(NC(=O)COc3ccc([N+](=O)[O-])cc3)ccc21	0.82% (inactive)
CCn1c(O)c(/C=N/N=C/c2ccccc2)c2ccc(C3=NNC(=O)CC3)cc21	0.02% (inactive)
O=C(/C=C/c1ccccc1[N+](=O)[O-])Nc1cccnc1	0.87% (inactive)
Cc1c(C(=O)NCc2ccco2)cccc1[N+](=O)[O-]	4.18% (inactive)
Nc1ccc2cc3[nH]c4cc(N)ccc4c3nc2c1	2.11% (inactive)
O=C(C1=NN[C@@H]2C(=O)N(c3ccccc3C(F)(F)F)C(=O)[C@H]12)c1ccc2ccccc2n1	22.3% (active)
CN(C)c1ccc(/C=C(/C(=O)c2ccc(Cl)cc2Cl)n2cncn2)cc1	-0.05% (inactive)
COc1cc([C@@H]2[C@H]3CN(C)CC=C3C(C#N)=C(N)C2(C#N)C#N)cc2c1OCO2	0.14% (inactive)
CCCCCCCC(=O)Nc1ccc(S(=O)(=O)Nc2nccs2)cc1	12.5% (active)
C[C@@H]1CC=C[C@H]2[C@H]1C(=O)N(Cc1ccccc1)[C@H]2c1ccc(-c2cc3ccccc3s2)cc1F	0.21% (inactive)

Source: PubChem BioAssay AID504382 (The Scripps Research Institute Molecular Screening Center, 2011)
